According to ChEMBL document CHEMBL3616437, “Thiazole compounds with activity against Cryptococcus gattii and Cryptococcus neoformans in vitro” (Eur J Med Chem, 2015):
Calls of active or inactive are those of the source. The calls are words filed in the database; no cut-off is given here.

What was measured:
Cryptococcus neoformans [1] = assay: Antifungal activity against Cryptococcus gattii ATCC 24065 assessed as reduction in cell viability at 26 uM after 6 to 72 hrs by MTT assay; assay type: functional, Cryptococcus bacillisporus
Method in brief: (§1)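 Time-kill setup: colonies from two 48 h, 35°C SDA passages were suspended in saline to 70% transmittance at 530 nm. They were then diluted to 1-5 x10^3 cells/mL in RPMI with L-glutamine buffered to pH 7.0 with 0.165 M MOPS. Plates were incubated at 35°C for 0-72 h, then MTT (5.0 mg/mL) was added for 3 h. After isopropanol, absorbance was read at 490 nm. Drug-free controls were included, results were confirmed by SDA colony counts, and assays were run in triplicate.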

[2] = tested on: Cryptococcus bacillisporus; assay: Antifungal activity against Cryptococcus gattii ATCC 32608 assessed as reduction in cell viability at 26 uM after 6 to 72 hrs by MTT assay; assay type: functional; method in brief: as §1
[3] = tested on: Cryptococcus gattii species complex; assay: Antifungal activity against Cryptococcus gattii 23/10993 assessed as reduction in cell viability at 26 uM after 6 to 72 hrs by MTT assay; assay type: functional, Cryptococcus bacillisporus; method in brief: as §1
[4] = tested on: Cryptococcus gattii species complex; assay: Antifungal activity against Cryptococcus gattii L28/02 assessed as reduction in cell viability at 26 uM after 6 to 72 hrs by MTT assay; assay type: functional, Cryptococcus bacillisporus; method in brief: as §1
[5] = tested on: Cryptococcus gattii species complex; assay: Antifungal activity against Cryptococcus gattii L27/01 assessed as reduction in cell viability at 26 uM after 6 to 72 hrs by MTT assay; assay type: functional, Cryptococcus bacillisporus; method in brief: as §1
[6] = tested on: Cryptococcus gattii species complex; assay: Antifungal activity against Cryptococcus gattii L24/01 assessed as reduction in cell viability at 26 uM after 6 to 72 hrs by MTT assay; assay type: functional, Cryptococcus bacillisporus; method in brief: as §1
[7] = tested on: Cryptococcus gattii species complex; assay: Antifungal activity against Cryptococcus gattii 1913ER assessed as reduction in cell viability at 26 uM after 6 to 72 hrs by MTT assay; assay type: functional, Cryptococcus bacillisporus; method in brief: as §1
Cryptococcus neoformans [8] = assay: Antifungal activity against Cryptococcus neoformans CN31 assessed as reduction in cell viability at 26 uM after 6 to 72 hrs by MTT assay; assay type: functional; method in brief: as §1
Cryptococcus neoformans [9] = assay: Antifungal activity against Cryptococcus neoformans LMM820 assessed as reduction in cell viability at 26 uM after 6 to 72 hrs by MTT assay; assay type: functional; method in brief: as §1
Cryptococcus neoformans [10] = assay: Antifungal activity against Cryptococcus neoformans 96806 assessed as reduction in cell viability at 1.9 uM after 6 to 72 hrs by MTT assay; assay type: functional
Cryptococcus neoformans [11] = assay: Antifungal activity against Cryptococcus neoformans 5396 assessed as reduction in cell viability at 1.9 uM after 6 to 72 hrs by MTT assay; assay type: functional
Cryptococcus neoformans [12] = assay: Antifungal activity against Cryptococcus neoformans 28JF assessed as reduction in cell viability at 1.9 uM after 6 to 72 hrs by MTT assay; assay type: functional
Cryptococcus neoformans [13] = assay: Antifungal activity against Cryptococcus neoformans 27JF assessed as reduction in cell viability at 1.9 uM after 6 to 72 hrs by MTT assay; assay type: functional
[14] = tested on: Cryptococcus bacillisporus; assay: Antifungal activity against Cryptococcus gattii ATCC 32608 assessed as reduction in cell viability after at 0.12 uM 6 to 72 hrs by MTT assay; assay type: functional
[15] = tested on: Cryptococcus gattii species complex; assay: Antifungal activity against Cryptococcus gattii 23/10993 assessed as reduction in cell viability at 0.12 uM after 6 to 72 hrs by MTT assay; assay type: functional, Cryptococcus bacillisporus
[16] = tested on: Cryptococcus gattii species complex; assay: Antifungal activity against Cryptococcus gattii 547/OTTI-97-PI-10 assessed as reduction in cell viability at 0.12 uM after 6 to 72 hrs by MTT assay; assay type: functional, Cryptococcus bacillisporus
[17] = tested on: Cryptococcus gattii species complex; assay: Antifungal activity against Cryptococcus gattii 135L/03 assessed as reduction in cell viability at 0.12 uM after 6 to 72 hrs by MTT assay; assay type: functional, Cryptococcus bacillisporus
[18] = tested on: Cryptococcus gattii species complex; assay: Antifungal activity against Cryptococcus gattii ICB181 assessed as reduction in cell viability at 0.12 uM after 6 to 72 hrs by MTT assay; assay type: functional, Cryptococcus bacillisporus
Cryptococcus neoformans [19] = assay: Antifungal activity against Cryptococcus neoformans ATCC 24067 assessed as reduction in cell viability at 0.12 uM after 6 to 72 hrs by MTT assay; assay type: functional
Cryptococcus neoformans [20] = assay: Antifungal activity against Cryptococcus neoformans ATCC 62066 assessed as reduction in cell viability at 0.12 uM after 6 to 72 hrs by MTT assay; assay type: functional
Cryptococcus neoformans [21] = assay: Antifungal activity against Cryptococcus neoformans 5396 assessed as reduction in cell viability at 0.12 uM after 6 to 72 hrs by MTT assay; assay type: functional
Cryptococcus neoformans [22] = assay: Antifungal activity against Cryptococcus neoformans F10 assessed as reduction in cell viability at 0.12 uM after 6 to 72 hrs by MTT assay; assay type: functional
Cryptococcus neoformans [23] = assay: Antifungal activity against Cryptococcus neoformans 27JF assessed as reduction in cell viability at 0.12 uM after 6 to 72 hrs by MTT assay; assay type: functional
Cryptococcus neoformans [24] = assay: Antifungal activity against Cryptococcus neoformans WP assessed as reduction in cell viability at 0.12 uM after 6 to 72 hrs by MTT assay; assay type: functional
[25] = tested on: Cryptococcus gattii species complex; assay: Antifungal activity against Cryptococcus gattii ATCC 24065 assessed as reduction in cell viability at 0.12 uM after 6 to 72 hrs by MTT assay
Cryptococcus neoformans [26] = assay: Antifungal activity against Cryptococcus neoformans ATCC 24067 assessed as reduction in cell viability at 0.9 uM after 6 to 72 hrs by MTT assay; assay type: functional
Cryptococcus neoformans [27] = assay: Antifungal activity against Cryptococcus neoformans 5396 assessed as reduction in cell viability at 0.9 uM after 6 to 72 hrs by MTT assay; assay type: functional
Cryptococcus neoformans [28] = assay: Antifungal activity against Cryptococcus neoformans LMM820 assessed as reduction in cell viability at 0.9 uM after 6 to 72 hrs by MTT assay; assay type: functional
Cryptococcus neoformans [29] = assay: Antifungal activity against Cryptococcus neoformans F10 assessed as reduction in cell viability at 0.9 uM after 6 to 72 hrs by MTT assay; assay type: functional
[30] = tested on: Cryptococcus gattii species complex; assay: Antifungal activity against Cryptococcus gattii L27/01 assessed as reduction in ergosterol content at MIC after 24 hrs by spectrophotometric analysis in presence of amphotericin B; assay type: functional, organism-based; conditions: Cryptococcus bacillisporus
Method in brief: (§2)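 Pellet washed and weighed, then saponified in 25% ethanolic KOH at 85°C for 1 h. Extracted with water and n-heptane, read at 282 and 230 nm. Ergosterol taken from a standard curve and expressed as % of growth control.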

[31] = tested on: Cryptococcus gattii species complex; assay: Antifungal activity against Cryptococcus gattii 196L/03 assessed as reduction in ergosterol content at MIC after 24 hrs by spectrophotometric analysis in presence of amphotericin B; assay type: functional, organism-based; conditions: Cryptococcus bacillisporus; method in brief: as §2
[32] = tested on: Cryptococcus gattii species complex; assay: Post-antifungal activity against Cryptococcus gattii L27/01 assessed as organism required time to achieve cell population of 10^4 cells/ml at 0.45 uM treated for 1 hr by MTT assay; assay type: functional, Cryptococcus bacillisporus
[33] = tested on: Cryptococcus gattii species complex; assay: Post-antifungal activity against Cryptococcus gattii L27/01 assessed as organism required time to achieve cell population of 10^4 cells/ml at 0.45 uM treated for 1 hr by MTT assay in presence of 0.11 uM amphotericin B; assay type: functional, Cryptococcus bacillisporus
Cryptococcus neoformans [34] = assay: Post-antifungal activity against Cryptococcus neoformans CN31 assessed as organism required time to achieve cell population of 10^4 cells/ml at 0.9 uM treated for 1 hr by MTT assay; assay type: functional
Cryptococcus neoformans [35] = assay: Post-antifungal activity against Cryptococcus neoformans CN31 assessed as organism required time to achieve cell population of 10^4 cells/ml at 0.9 uM treated for 1 hr by MTT assay in presence of 0.05 uM amphotericin B; assay type: functional

OC(Cn1cncn1)(Cn1cncn1)c1ccc(F)cc1F [FLUCONAZOLE]
Activity (Cryptococcus neoformans [1]): 80%
Activity [2]: 80%
Activity [3]: 80%
Activity [4]: 80%
Activity [5]: 80%
Activity [6]: 80%
Activity [7]: 80%
Activity (Cryptococcus neoformans [8]): 80%
Activity (Cryptococcus neoformans [9]): 80%

C(=N\Nc1nc(-c2ccccc2)cs1)/C1CCCCC1
Activity (Cryptococcus neoformans [10]): 90%
Activity (Cryptococcus neoformans [11]): 90%
Activity (Cryptococcus neoformans [12]): 90%
Activity (Cryptococcus neoformans [13]): 90%

C[C@@H]1[C@H](O)[C@@H](C)/C=C/C=C/C=C/C=C/C=C/C=C/C=C/[C@H](O[C@@H]2O[C@H](C)[C@@H](O)[C@H](N)[C@@H]2O)C[C@@H]2O[C@](O)(C[C@@H](O)C[C@@H](O)[C@H](O)CC[C@@H](O)C[C@@H](O)CC(=O)O[C@H]1C)C[C@H](O)[C@H]2C(=O)O [AMPHOTERICIN B]
Activity [14]: 90%
Activity [15]: 90%
Activity [16]: 90%
Activity [17]: 90%
Activity [18]: 90%
Activity (Cryptococcus neoformans [19]): 90%
Activity (Cryptococcus neoformans [20]): 90%
Activity (Cryptococcus neoformans [21]): 90%
Activity (Cryptococcus neoformans [22]): 90%
Activity (Cryptococcus neoformans [23]): 90%
Activity (Cryptococcus neoformans [24]): 90%
Activity [25]: 90%

COc1ccc(-c2csc(N/N=C(\C)CCO)n2)cc1
Activity (Cryptococcus neoformans [26]): 90%
Activity (Cryptococcus neoformans [27]): 90%
Activity (Cryptococcus neoformans [28]): 90%
Activity (Cryptococcus neoformans [29]): 90%
Activity [30]: inactive
Activity [31]: inactive
Time [32]: 1.7 h
Time [33]: 2.15 h
Time (Cryptococcus neoformans [34]): 2.8 h
Time (Cryptococcus neoformans [35]): 2.1 h
